MITF act: activators of MITF-driven TRPM1 promoter activity in SK-MEL-5 cells; SK-MEL-5 TRPM1-promoter luciferase, 24 h; % of positive control, neutral wells = 0; activation, % at 12.5 µM; 0.75% of 300,000 active;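 active means mean activation of at least 80% with every replicate also reaching 80%; inconclusive means mean reaches 80% but some replicate falls short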
esBAF inh: inhibitors of esBAF chromatin remodeling in mouse ES cells; Bmi1-luciferase knock-in reporter, 24 h; 100% = twice the neutral-well signal; reporter increase, % at 12.5 µM; 2% of 350,000 active; AID 602393; in the data active means activation above about 40%; inconclusive means no clear call, values can overlap the other calls;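 further: a rise in the Bmi1 reporter signal indicates esBAF inhibition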
ERAP1 HTS inh: blocks human ERAP1 aminopeptidase activity; Q9NZ08; recombinant ERAP1, Leu-AMC fluorescence, 60 min; inhibition, % at 10.7 µM; 0.15% of 340,000 active;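 active means mean replicate inhibition of at least 30%, or all replicates individually reaching that 30% level; inactive means mean below 30% and not every replicate reaching it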
Target sequence (Q9NZ08 whole entry, looked up): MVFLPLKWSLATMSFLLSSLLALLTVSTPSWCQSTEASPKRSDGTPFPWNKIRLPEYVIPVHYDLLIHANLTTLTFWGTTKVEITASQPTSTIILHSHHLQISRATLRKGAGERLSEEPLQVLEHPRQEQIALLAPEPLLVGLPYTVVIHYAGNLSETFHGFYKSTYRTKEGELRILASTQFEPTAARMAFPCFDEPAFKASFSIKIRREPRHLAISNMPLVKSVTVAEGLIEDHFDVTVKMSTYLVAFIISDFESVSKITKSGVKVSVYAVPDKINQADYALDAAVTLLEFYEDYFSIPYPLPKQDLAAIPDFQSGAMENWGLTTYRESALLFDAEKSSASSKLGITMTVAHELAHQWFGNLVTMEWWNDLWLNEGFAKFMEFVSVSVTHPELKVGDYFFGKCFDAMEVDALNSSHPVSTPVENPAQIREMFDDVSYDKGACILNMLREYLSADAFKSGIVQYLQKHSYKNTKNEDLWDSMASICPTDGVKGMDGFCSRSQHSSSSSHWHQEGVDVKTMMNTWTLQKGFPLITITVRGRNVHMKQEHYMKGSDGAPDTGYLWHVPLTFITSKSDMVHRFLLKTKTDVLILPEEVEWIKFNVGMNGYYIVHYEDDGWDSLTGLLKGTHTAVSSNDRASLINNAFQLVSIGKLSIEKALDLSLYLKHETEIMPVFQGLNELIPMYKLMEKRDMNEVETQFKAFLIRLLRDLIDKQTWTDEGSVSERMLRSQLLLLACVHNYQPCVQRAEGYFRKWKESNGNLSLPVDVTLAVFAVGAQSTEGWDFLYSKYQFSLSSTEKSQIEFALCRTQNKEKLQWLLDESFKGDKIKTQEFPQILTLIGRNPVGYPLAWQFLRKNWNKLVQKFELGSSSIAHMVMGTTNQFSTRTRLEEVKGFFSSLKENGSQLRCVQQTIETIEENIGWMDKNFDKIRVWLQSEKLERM
Wnt bcat act: activators of Wnt/beta-catenin signaling; Wnt/beta-catenin reporter cell assay, activator, plate reader; activation, % at 9.35 µM; 1.2% of 300,000 active; AID 743398; in the data active means activation above about 30%, passing the limit was not always enough; inconclusive means no clear call, values can overlap the other calls
Env fusion inh: HIV envelope-mediated fusion inhibition | HeLa-JRFL Env/CEM21 cell fusion, luciferase | inhibition, % at 12.3 µM | 1.1% of 360,000 active;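 active means mean replicate inhibition score of at least 50 and every replicate individually at or above 50; inconclusive means only one of the two criteria met; inactive means mean below 50 and not all replicates reaching 50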
Cneo AK release: Cryptococcus neoformans lysis via adenylate kinase release | lysis activity, % at 15 µM | 0.2% of 360,000 active | C. neoformans lysis, adenylate kinase release luminescence, 4 h; normalised: neutral wells 0, clomiphene wells 100;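 active means mean lysis activity across replicates of at least 80%, whatever share of replicates individually reach that level; inactive means mean lysis activity below 80%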
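Material: C. neoformans cells; Schedule: 4 h static compound exposure, 37 °C, read 1 h post-reagent; Measured by: adenylate kinase release luminescence; Read-out: signal increase indicating cell lysis; Controls: Clomiphene as positive lysis control.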
Large screens that a line does not name were inactive. Hits are enriched below; roughly 3.5% of the tested compounds scored in any of these assays.

O=C(O)c1ccc(/C=N/Nc2cccc(C(F)(F)F)c2)cc1	MITF act 111.2, esBAF inh 87.7
CCC/C=C/c1ccc(CN2C(CC(C)C)C(=O)N(Cc3cn(CC4CCCCC4)nn3)CCS2(=O)=O)cc1 (stereo unspecified)	Env fusion inh 89.3 (no result: MITF act)
CCN(C(=O)c1cc2c(=O)n3cccc(C)c3nc2n1CCCOC)C1CCCCC1	ERAP1 HTS inh 50
CC(/C=C/c1ccco1)=N/NC(=O)OC(C)(C)C	Wnt bcat act 57 (no result: esBAF inh, Cneo AK release)
Cc1ccc(OCc2cc(C(=O)N3CCC(Oc4cccnc4)CC3)no2)cc1C	none
COc1ccc(NC(=O)CSc2nc(N)c(C(=O)Nc3ccc(N(C)C)cc3)s2)cc1	none (no result: ERAP1 HTS inh, Wnt bcat act, Env fusion inh)
COc1cc(SC)ccc1C(=O)Nc1ccc(OCC(=O)N2CCOCC2)cc1	MITF act 83
COc1cc(CN2CC3(CN(S(=O)(=O)c4cn(C)cn4)C3)c3c(n(C)c4cc(OC)ccc34)[C@@H]2CO)cc(OC)c1	none (no result: MITF act, esBAF inh, Wnt bcat act, Env fusion inh, Cneo AK release)
O=C(NCC1COc2ccccc2O1)c1ccccc1 (stereo unspecified)	none (no result: ERAP1 HTS inh)
Oc1ccccc1OCc1nc2ccccc2s1	esBAF inh 40.9 (no result: ERAP1 HTS inh, Wnt bcat act)
Cc1oc(-c2ccc(Cl)cc2)cc1C(=O)O	esBAF inh 55.6 (no result: Cneo AK release)
CCCNc1nc(C)nc2c1cnn2CCc1ccccc1	none (no result: Wnt bcat act, Env fusion inh)
O=C(Nc1ccc2c(c1)oc1ccccc12)c1ccc(Br)o1	esBAF inh 83.0 (no result: ERAP1 HTS inh, Env fusion inh)
Cc1cc(/C=C(\C#N)C(=O)NCc2ccco2)c(C)n1-c1cccnc1	none (no result: esBAF inh, Cneo AK release)
O=C(CCl)N=c1sccn1Cc1cccc2ccccc12	Env fusion inh 66 (no result: esBAF inh, Cneo AK release)
COC(=O)c1ccc(O)cc1	none
Cc1ccc(C)c(OCC(=O)Nc2nonc2NC(=O)COc2cc(C)ccc2C)c1	Env fusion inh 68.3 (no result: ERAP1 HTS inh)
CCC(C)Sc1ccc(-c2nc3ccc(Cl)cn3c2NCc2ccccc2)cc1 (stereo unspecified)	MITF act 83.9, esBAF inh 50.1, Wnt bcat act inconclusive
O=[N+]([O-])c1cc2c(cc1C=Nc1ccccc1)OCO2	none (no result: ERAP1 HTS inh, Wnt bcat act, Env fusion inh)
CCCCN(C=O)c1c(CC)nc2c(OCc3ccc(C(F)(F)F)cc3)cccn12	none (no result: MITF act)
Nc1[nH]n(-c2ccccc2)c(=O)c1N=Nc1ccc2c(c1)OCO2	Wnt bcat act 58.2
O=C(Cc1cccnc1)N1CC2(C1)[C@@H](c1ccccc1)[C@@H](CO)N2C(=O)C1CCC1	none (no result: MITF act, esBAF inh, Wnt bcat act, Cneo AK release)
O=C(O)c1ccc(N/N=C/C=C/c2ccccc2)cc1	none (no result: ERAP1 HTS inh)
NC(=O)C1CC(=O)N(c2ccc(OCc3ccc(Cl)c(Cl)c3)cc2)C1 (stereo unspecified)	esBAF inh 51, Wnt bcat act 54 (no result: MITF act)
CCOC(=O)c1cc(C(=O)Nc2ccc(C)c(F)c2)nn1C	MITF act inconclusive, esBAF inh 42.5 (no result: ERAP1 HTS inh, Wnt bcat act)
CC1=C(C(=O)OCc2ccc3c(c2)OCO3)C(c2ccc(F)cc2)NC(=O)N1 (stereo unspecified)	Env fusion inh 99.9 (no result: ERAP1 HTS inh)
Cc1ccccc1S(=O)(=O)N[C@H]1CC[C@@H](CCNS(=O)(=O)c2cccc(F)c2)O[C@H]1CO	none (no result: MITF act, Wnt bcat act)
Clc1cccc(-c2ccc(-c3nc4ccccn4c3NCc3ccccc3)cc2)c1	esBAF inh 49.7, Wnt bcat act 31.2
C[C@@H]1CCCCO[C@@H](CN(C)C(=O)NC2CCCCC2)[C@H](C)CN([C@H](C)CO)C(=O)c2cc(NC(=O)C3CCCCC3)ccc2O1	none (no result: MITF act, Wnt bcat act)
COc1cc(C(=O)NCC2CCCO2)ccc1OCc1ccc(Cl)cc1 (stereo unspecified)	none (no result: Env fusion inh)
Cc1ccc(CCC(=O)Nc2ccccc2F)s1	Wnt bcat act 62
C[C@H](CO)N1C[C@H](C)[C@H](CN(C)C(=O)Nc2cccc(F)c2)Oc2ncc(C#CCN(C)C)cc2C1=O	Cneo AK release 97.3 (no result: MITF act, Wnt bcat act)
CC(OC(=O)c1ccc(-n2cnnn2)cc1)C(=O)Nc1ccccc1F (stereo unspecified)	Wnt bcat act 51
C[C@@H]1CCCCO[C@H](CN(C)C(=O)Nc2ccc(F)cc2)[C@@H](C)CN([C@@H](C)CO)C(=O)c2cc(NS(=O)(=O)c3ccc(Cl)cc3)ccc2O1	none (no result: MITF act, Wnt bcat act)
O=C(O)c1cc(N/N=C/c2ccc(-c3ccccc3)cc2)ccc1Cl	esBAF inh inconclusive, Wnt bcat act 48.3
COc1ncccc1-c1nnn(-c2ccc(Cl)nc2)n1	none
CC(C)(C)c1ccc(CCC2OCC(C[N+]3(C)CCOCC3)O2)cc1 (stereo unspecified)	ERAP1 HTS inh 104.3, Wnt bcat act 31.5 (no result: MITF act, esBAF inh)
Cc1cc(NC(=O)c2ccc(Cl)cc2)no1	MITF act 106 (no result: ERAP1 HTS inh)
c1coc(CNc2nc3ccccc3s2)c1	Wnt bcat act 36
CCc1cc(C(=O)OC)c(NC(=O)c2ccoc2C)s1	none
Cc1ccc(S(=O)(=O)Nc2cccc3c2O[C@@H](CN(C)Cc2ccc(-c4ccccc4)cc2)[C@H](C)CN([C@@H](C)CO)C3=O)cc1	none (no result: MITF act, Wnt bcat act)
CN(CC(=O)Nc1ccc(F)cc1)C(=O)COC(=O)c1ccccc1	none
Cc1ccccc1S(=O)(=O)N1[C@@H](C#N)[C@@H](c2ccc(-c3ccc(F)cc3)cc2)[C@@H]1CO	none (no result: MITF act, Wnt bcat act)
CCCNC(=O)Nc1ccc2c(c1)C(=O)N(C)C[C@H](OC)[C@H](C)CN(S(C)(=O)=O)[C@@H](C)CO2	none (no result: MITF act, esBAF inh, Wnt bcat act, Env fusion inh, Cneo AK release)
CS(=O)(=O)N1N=C(c2ccc(Br)cc2)CC1c1cccs1 (stereo unspecified)	esBAF inh 77.1 (no result: ERAP1 HTS inh, Wnt bcat act, Env fusion inh)
COc1cccc(-c2cc3nc(NCc4ccc5occc5c4)n(C)c(=O)c3s2)c1	esBAF inh 61 (no result: MITF act)

Source: PubChem
